Data set [1] can be described thus: Metabolic stability in human liver microsomes assessed as intrinsic clearance incubated for 30 mins in presence of NADPH measured per mg protein. The following applies: for microsomal CLint: liver microsomes, read-out: CLH. The data set is classed as ADME, Microsome. Summed up: (§1)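 Compound incubated with human or rat hepatic microsomes plus NADPH at 37 °C for 30 min. Intrinsic clearance expressed as μL/min/mg protein.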
Background: Microsomes from liver hold many membrane-bound enzymes, among them those of drug oxidation.

Data set [2] is described as follows: Metabolic stability in rat liver microsomes assessed as intrinsic clearance incubated for 30 mins in presence of NADPH measured per mg protein. The data set is classed as ADME, Microsome. The following applies: for microsomal CLint: liver microsomes, read-out: CLH; for CLH: microsomes, 0.5 h. Summed up: as §1
A short description of data set [3]: Glutathione reactivity assessed as dansylatedGSH-compound conjugate formation in presence of human liver microsomes by fluorescence detector based HPLC analysis. The class given is physicochemical. The method in brief: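 Reactive metabolite trapping: compound incubated with dansylated glutathione and human liver microsomes. dGSH-conjugate quantified by HPLC with fluorescence detection and reported in μmol/L.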

The nature of data set [4]: Plasma concentration in mouse at 2 mg/kg, po. The data set is classed as ADME, organism-based. The following applies: in vivo. The method in brief: (§2)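 Mouse PK after a single oral dose (2 mg/kg; 10 mg/kg where marked). Plasma concentration given in ng/mL and brain concentration in ng/g tissue. Brain/plasma ratio computed from these. Values given as mean ± spread.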
Data set [5] in a line: Ratio of drug concentration in brain to plasma in mouse at 2 mg/kg, po. The data set is classed as ADME, organism-based. The following applies: read-out: BPR. The method in brief:
as §2

A short description of data set [6]: Drug concentration in mouse brain at 2 mg/kg, po measured per gm of tissue. The class given is ADME, organism-based. The settings on record: in vivo. The method in brief: as §2
The nature of data set [7]: Plasma concentration in mouse at 10 mg/kg, po. The data set is classed as ADME, organism-based. The settings on record: in vivo. The method in brief: as §2
A short description of data set [8]: Solubility of the compound at pH 1.2. The data set is classed as physicochemical. The settings on record: buffer.
Data set [9] in a line: Solubility of the compound at pH 7.4. The class given is physicochemical. The following applies: buffer.
A short description of data set [10]: Half life in mouse. The class given is ADME, organism-based. The following applies: in vivo.
Data set [11] is described as follows: Clearance in mouse. The class given is ADME, organism-based. The settings on record: in vivo.
Data set [12] is described as follows: Drug concentration in mouse brain at 10 mg/kg, po measured per gm of tissue. The settings on record: in vivo. The data set is classed as ADME, organism-based. The method in brief:
as §2

Data set [13] can be described thus: Ratio of drug concentration in brain to plasma in mouse at 10 mg/kg, po. The data set is classed as ADME, organism-based. The settings on record: read-out: BPR. Summed up: as §2
Data set [14] in a line: Plasma concentration in cynomolgus monkey at 5 mg/kg, po measured after 2 hrs of administration. The data set is classed as ADME, organism-based, Macaca fascicularis. Summed up: (§3)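 Cynomolgus monkeys (n=2) dosed orally. Blood and brain collected 2 h after dosing. Plasma (ng/mL) and striatum (ng/g) concentrations measured and the striatum/plasma ratio taken per animal and as the mean. Brain free concentration derived using protein binding ratio.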

Data set [15] in a line: Drug uptake in cynomolgus monkey striatum at 5 mg/kg, po measured after 2 hrs of administration. The data set is classed as ADME, organism-based, Macaca fascicularis. The following applies: read-out: Drug uptake. The method in brief: as §3
Data set [16] can be described thus: Ratio of drug level in cynomolgus monkey striatum to plasma at 5 mg/kg, po measured after 2 hrs of administration.

Structures are written as SMILES. Values after ≈ are worked out from the molar mass of the structure shown.

On to `O=S(=O)(CC1CCCCO1)Nc1ccc(-c2cc(F)ccc2N2CCCCC2)nn1` (stereo unspecified), for which the microsomal CLint in data set [1] amounted to 0.139 µL/min/mg; in [2], 0.435 µL/min/mg. The Drug metabolism in data set [3] came out at 0 µmol/mL.

With `CC(C)CS(=O)(=O)Nc1ccc(-c2cc(F)ccc2N2CCCCC2)nn1`, the microsomal CLint was 0.375 µL/min/mg in data set [1] and 0.483 µL/min/mg in [2]. The Drug metabolism in [3] turned out to be 0.00011 µmol/mL.

`Cc1ccc(S(=O)(=O)Nc2ccc(-c3c(F)cccc3N3CCCCC3)nn2)cc1`: the figures for the microsomal CLint in [1] and in data set [2] were 0.478 µL/min/mg and 0.339 µL/min/mg, respectively. The Drug metabolism in data set [3] was determined as 0.000637 µmol/mL. For the same molecule, in data set [4], the Cp was 284 ng/mL. Also, the Kp in data set [5] turned out to be 0.28. The same molecule yielded a Ct in [6] of 79 ng/g.

Turning to `CCCS(=O)(=O)Nc1ccc(-c2cc(F)ccc2N2CCCCC2)nn1`, the microsomal CLint was found to be 0.179 µL/min/mg in data set [1] and 0.168 µL/min/mg in [2]. Also, the Drug metabolism in data set [3] came to 0 µmol/mL.

Take `COCCCS(=O)(=O)Nc1ccc(-c2cc(F)ccc2N2CCCCC2)nn1`: the CLH was determined as 0.026 µL/min/mg in [1] (microsomes, 0.5 h) and 0.045 µL/min/mg in data set [2]. Moreover, in data set [3], the Drug metabolism turned out to be 0 µmol/mL.

For the molecule `O=S(=O)(CC1CCCC1)Nc1ccc(-c2cc(F)ccc2N2CCCCC2)nn1`, the microsomal CLint in data set [1] stood at 0.703 µL/min/mg; in data set [2], 1.6 µL/min/mg. The Drug metabolism in [3] came out at 0.00049 µmol/mL.

Broadly, the solubility is the concentration that dissolves in the medium under given conditions. One may read the half-life as the time in which the quantity being followed falls by half. One may read the clearance as a measure of how efficiently the substance is removed, as volume per time. Turning to `Cc1ccc(S(=O)(=O)Nc2ccc(-c3ccccc3N3CCCCC3)nn2)cc1`, the microsomal CLint was 1.07 µL/min/mg in data set [1] and 0.395 µL/min/mg in [2]. In [3], the Drug metabolism is 0.000852 µmol/mL. The molecule also returned a Cp in data set [7] of 808 ng/mL. The solubility in [8] was 163 µg/mL (≈ 399 µM); in data set [9], under 1 µg/mL. The same molecule gave a half-life in data set [10] of 18 min. The clearance in [11] was found to be 67 mL/min/kg. The Ct in data set [12] was found to be 230 ng/g. Besides, in data set [13], the Kp turned out to be 0.28.

In the case of `O=C(O)c1cc(-c2ccc(Cl)c(OC3CC3)c2)ncn1`, the concentration at 2 h in [14] came to 15600 ng/mL; in data set [15] it was 64.8 ng/g. Further, the Kp at 2 h in data set [16] was 0.004.

For the molecule `COCCS(=O)(=O)Nc1ccc(-c2cc(F)ccc2N2CCCCC2)nn1`, in data set [1], the microsomal CLint came out at 0.179 µL/min/mg. Also, the CLH in data set [2] was 0.05 µL/min/mg. Besides, in data set [3], the Drug metabolism was 0 µmol/mL.

Consider `Cc1ccc(S(=O)(=O)Nc2ccc(-c3cccc(F)c3N3CCCCC3)nn2)cc1`, for which the results for the microsomal CLint in data set [1] and in data set [2] were 0.178 µL/min/mg and 0.518 µL/min/mg, respectively. Besides, the Drug metabolism in data set [3] was found to be 0.000146 µmol/mL.

In the case of `O=S(=O)(CC(F)(F)F)Nc1ccc(-c2cc(F)ccc2N2CCCCC2)nn1`, the microsomal CLint in data set [1] turned out to be 0.569 µL/min/mg; in data set [2] it was 0.265 µL/min/mg. For the same molecule, the Drug metabolism in data set [3] was 0 µmol/mL.

Regarding `CCS(=O)(=O)Nc1ccc(-c2cc(F)ccc2N2CCCCC2)nn1`, the values for the microsomal CLint in data set [1] and in data set [2] were 0.156 µL/min/mg and under 0.05 µL/min/mg, respectively. Further, the Drug metabolism in data set [3] stood at 0 µmol/mL.

The values are drawn from ChEMBL document CHEMBL4834453, “Discovery of N-(6-(5-fluoro-2-(piperidin-1-yl)phenyl)pyridazin-3-yl)-1-(tetrahydro-2H-pyran-4-yl)methanesulfonamide as a brain-permeable and metabolically stable kynurenine monooxygenase inhibitor” (Bioorg Med Chem Lett, 2021).
